pIC50, pKd: −log10 of the molar value. Activity calls are given as the source filed them. The calls are words filed in the database; no cut-off is given here. Residues, ends and D or L forms follow the SMILES beside them. *: point of attachment. X65 = O=C(O)[C@H](CC(=O)*)SCc1cccc([N+](=O)[O-])c1; X63 = O=C(O)[C@@H](CC(=O)*)SCc1ccc(Cl)c(Cl)c1; X64 = O=C(O)[C@H](CC(=O)*)Sc1c(Cl)cccc1Cl; X66 = COc1ccc(CS[C@@H](CC(=O)*)C(=O)O)cc1; X1 = O=C(O)[C@H](CC(=O)*)Sc1ccc2ccccc2c1; X68 = Cc1ccc(S[C@H](CC(=O)*)C(=O)O)cc1C; X69 = O=C(O)[C@@H](CC(=O)*)Sc1ccccc1; Bz = O=C(c1ccccc1)*
Key:
[1] = biological target: T1, NAD-dependent protein deacylase sirtuin-5, mitochondrial (Homo sapiens, UniProt Q9NXA8); assay: Inhibition of human recombinant N-terminal Strep2-tagged SIRT5 expressed in Escherichia coli BL21 (DE3) using Abz-GVLK(glutaryl)AY(NO2)GV-NH2 as substrate in presence of NAD+ by fluorescence assay
[2] = biological target: T2, NAD-dependent protein deacetylase sirtuin-1 (Homo sapiens) (UniProt Q96EB6); assay: Inhibition of SIRT1 (unknown origin) up to 50 uM using Bz-GVLK(acetyl)EYGV-NH2 as substrate after 8 mins by HPLC analysis
T2 sequence (whole entry): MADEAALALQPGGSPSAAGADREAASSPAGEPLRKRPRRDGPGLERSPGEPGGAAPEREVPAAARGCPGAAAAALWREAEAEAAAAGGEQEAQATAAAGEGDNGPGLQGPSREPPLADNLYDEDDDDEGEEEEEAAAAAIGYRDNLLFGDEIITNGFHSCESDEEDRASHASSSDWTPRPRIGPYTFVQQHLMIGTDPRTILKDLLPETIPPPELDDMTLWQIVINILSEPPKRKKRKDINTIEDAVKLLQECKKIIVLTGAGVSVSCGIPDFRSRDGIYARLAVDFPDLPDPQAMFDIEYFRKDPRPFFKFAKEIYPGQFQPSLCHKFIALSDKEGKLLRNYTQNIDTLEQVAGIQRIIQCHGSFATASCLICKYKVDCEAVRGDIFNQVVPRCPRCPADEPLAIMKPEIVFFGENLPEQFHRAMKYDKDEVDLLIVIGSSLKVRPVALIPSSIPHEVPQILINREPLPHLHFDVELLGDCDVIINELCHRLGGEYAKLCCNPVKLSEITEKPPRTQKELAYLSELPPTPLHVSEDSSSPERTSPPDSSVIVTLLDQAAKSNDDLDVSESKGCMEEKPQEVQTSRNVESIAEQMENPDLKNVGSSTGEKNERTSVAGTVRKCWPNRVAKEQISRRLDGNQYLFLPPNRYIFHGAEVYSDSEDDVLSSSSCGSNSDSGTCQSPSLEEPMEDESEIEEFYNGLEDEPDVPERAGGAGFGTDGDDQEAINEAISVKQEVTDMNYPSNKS
How it was run: (§1)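 HPLC activity assay at 37°C with 0 or 50 µM inhibitor, 500 µM NAD+, 5% DMSO, 0.1 µM enzyme and 50 µM substrate, in 20 mM Tris, 150 mM NaCl, 5 mM MgCl2, pH 7.8. Incubation 8 min for SIRT1-3 and 6 min for SIRT6. Stopped with TFA-water (1:9), then analysed by reversed-phase HPLC with detection at 260 nm.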

[3] = biological target: T3, NAD-dependent protein deacetylase sirtuin-2 (Homo sapiens) (UniProt Q8IXJ6); assay: Inhibition of SIRT2 (unknown origin) up to 50 uM using Bz-GVLK(acetyl)EYGV-NH2 as substrate after 8 mins by HPLC analysis; how it was run: as §1
T3 sequence (whole entry): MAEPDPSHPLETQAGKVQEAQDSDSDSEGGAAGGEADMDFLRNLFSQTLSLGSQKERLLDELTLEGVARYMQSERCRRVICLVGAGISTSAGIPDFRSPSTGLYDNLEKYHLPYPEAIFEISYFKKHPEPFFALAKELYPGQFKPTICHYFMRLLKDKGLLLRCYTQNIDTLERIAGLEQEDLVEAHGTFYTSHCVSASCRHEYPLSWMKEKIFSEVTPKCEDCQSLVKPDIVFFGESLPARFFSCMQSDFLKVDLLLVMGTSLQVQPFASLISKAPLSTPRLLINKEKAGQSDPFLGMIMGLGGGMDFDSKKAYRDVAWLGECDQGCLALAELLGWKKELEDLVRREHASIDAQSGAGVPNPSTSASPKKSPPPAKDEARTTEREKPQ

[4] = biological target: T4, NAD-dependent protein deacetylase sirtuin-3, mitochondrial (Homo sapiens) (UniProt Q9NTG7); assay: Inhibition of SIRT3 (unknown origin) up to 50 uM using Bz-GVLK(acetyl)EYGV-NH2 as substrate after 8 mins by HPLC analysis; how it was run: as §1
T4 sequence (whole entry): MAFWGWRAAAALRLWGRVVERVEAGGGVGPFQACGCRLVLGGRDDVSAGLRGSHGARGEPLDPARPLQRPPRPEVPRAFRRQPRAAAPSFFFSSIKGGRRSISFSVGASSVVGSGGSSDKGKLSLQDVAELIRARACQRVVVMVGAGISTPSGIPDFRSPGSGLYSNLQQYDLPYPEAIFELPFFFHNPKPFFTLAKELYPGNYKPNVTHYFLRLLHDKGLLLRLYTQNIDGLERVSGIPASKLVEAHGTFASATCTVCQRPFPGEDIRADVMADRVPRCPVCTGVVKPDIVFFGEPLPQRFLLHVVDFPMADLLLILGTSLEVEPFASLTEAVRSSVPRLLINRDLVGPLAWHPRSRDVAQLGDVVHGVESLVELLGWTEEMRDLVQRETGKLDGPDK

[5] = biological target: NAD-dependent protein deacylase sirtuin-6 (Homo sapiens) (UniProt Q8N6T7); assay: Inhibition of SIRT6 (unknown origin) up to 50 uM using Ac-EALPKK(myristoyl)TGGNH2 as substrate after 6 mins by HPLC analysis; how it was run: as §1
[6] = biological target: T1, NAD-dependent protein deacylase sirtuin-5, mitochondrial; assay: Binding affinity to human N-terminal biotinylated SIRT5 by surface plasmon resonance spectroscopy
How it was run: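 Surface plasmon resonance: N-terminally biotinylated Sirt5 (biotinylated via Trypsiligase) immobilized on a streptavidin-coated sensor chip at about 1800 RU. Biotinylated ligand injected at 50 nM in PBS (4 mM KH2PO4, 16 mM Na2HPO4, 115 mM NaCl, pH 7.4). Kinetic constants and affinity obtained by fitting to a 1:1 Langmuir binding model.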

T1 sequence (Q9NXA8 whole entry): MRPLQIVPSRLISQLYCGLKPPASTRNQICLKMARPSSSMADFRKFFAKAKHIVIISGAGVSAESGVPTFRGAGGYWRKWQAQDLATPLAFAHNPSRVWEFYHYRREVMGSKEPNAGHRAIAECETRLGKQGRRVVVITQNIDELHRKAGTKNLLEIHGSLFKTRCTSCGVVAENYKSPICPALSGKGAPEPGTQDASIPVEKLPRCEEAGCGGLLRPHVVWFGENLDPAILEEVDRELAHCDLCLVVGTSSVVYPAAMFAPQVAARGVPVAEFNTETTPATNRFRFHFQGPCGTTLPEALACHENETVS
Sequence of NAD-dependent protein deacylase sirtuin-6 (Homo sapiens) (Q8N6T7 whole entry): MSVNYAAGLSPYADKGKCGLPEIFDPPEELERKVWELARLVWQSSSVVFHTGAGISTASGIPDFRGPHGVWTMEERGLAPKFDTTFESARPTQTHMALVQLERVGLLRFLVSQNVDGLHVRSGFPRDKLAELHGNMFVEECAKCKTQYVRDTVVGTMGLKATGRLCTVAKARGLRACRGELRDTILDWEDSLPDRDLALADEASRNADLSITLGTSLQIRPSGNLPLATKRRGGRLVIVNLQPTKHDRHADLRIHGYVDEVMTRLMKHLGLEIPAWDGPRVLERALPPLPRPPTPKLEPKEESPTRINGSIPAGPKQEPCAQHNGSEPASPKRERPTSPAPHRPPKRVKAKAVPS

Row | Structure (SMILES) | pIC50 [1] | also measured
1 | CC(C)C[C@H](NC(=O)[C@@H](NC(=O)CNC(=O)c1ccccc1)C(C)C)C(=O)N[C@@H](CCCCNC(=O)C[C@H](Sc1ccc2ccccc2c1)C(=O)O)C(=O)N[C@@H](CCC(=O)O)C(=O)N[C@@H](Cc1ccc(O)cc1)C(=O)NCC(=O)N[C@H](C(N)=O)C(C)C (Bz-GVLK(X1)EYGV-NH2) | 7.52 | inhibition [2]: inactive; inhibition [3]: inactive; inhibition [4]: inactive; inhibition [5]: inactive; pKd [6]: 11.00
2 | CC(C)C[C@H](NC(=O)[C@@H](NC(=O)CNC(=O)c1ccccc1)C(C)C)C(=O)N[C@@H](CCCCNC(=O)C[C@@H](SCc1ccc(Cl)c(Cl)c1)C(=O)O)C(=O)N[C@@H](CCC(=O)O)C(=O)N[C@@H](Cc1ccc(O)cc1)C(=O)NCC(=O)N[C@H](C(N)=O)C(C)C (Bz-GVLK(X63)EYGV-NH2) | 6.11 | –
3 | CC(C)C[C@H](NC(=O)[C@@H](NC(=O)CNC(=O)c1ccccc1)C(C)C)C(=O)N[C@@H](CCCCNC(=O)C[C@H](Sc1c(Cl)cccc1Cl)C(=O)O)C(=O)N[C@@H](CCC(=O)O)C(=O)N[C@@H](Cc1ccc(O)cc1)C(=O)NCC(=O)N[C@H](C(N)=O)C(C)C (Bz-GVLK(X64)EYGV-NH2) | 6.24 | –
4 | CC(C)C[C@H](NC(=O)[C@@H](NC(=O)CNC(=O)c1ccccc1)C(C)C)C(=O)N[C@@H](CCCCNC(=O)C[C@H](SCc1cccc([N+](=O)[O-])c1)C(=O)O)C(=O)N[C@@H](CCC(=O)O)C(=O)N[C@@H](Cc1ccc(O)cc1)C(=O)NCC(=O)N[C@H](C(N)=O)C(C)C (Bz-GVLK(X65)EYGV-NH2) | 5.57 | –
5 | COc1ccc(CS[C@@H](CC(=O)NCCCC[C@H](NC(=O)[C@H](CC(C)C)NC(=O)[C@@H](NC(=O)CNC(=O)c2ccccc2)C(C)C)C(=O)N[C@@H](CCC(=O)O)C(=O)N[C@@H](Cc2ccc(O)cc2)C(=O)NCC(=O)N[C@H](C(N)=O)C(C)C)C(=O)O)cc1 (Bz-GVLK(X66)EYGV-NH2) | 5.98 | –
6 | Cc1ccc(S[C@H](CC(=O)NCCCC[C@H](NC(=O)[C@H](CC(C)C)NC(=O)[C@@H](NC(=O)CNC(=O)c2ccccc2)C(C)C)C(=O)N[C@@H](CCC(=O)O)C(=O)N[C@@H](Cc2ccc(O)cc2)C(=O)NCC(=O)N[C@H](C(N)=O)C(C)C)C(=O)O)cc1C (Bz-GVLK(X68)EYGV-NH2) | 5.90 | –
7 | CC(C)C[C@H](NC(=O)[C@@H](NC(=O)CNC(=O)c1ccccc1)C(C)C)C(=O)N[C@@H](CCCCNC(=O)C[C@@H](Sc1ccccc1)C(=O)O)C(=O)N[C@@H](CCC(=O)O)C(=O)N[C@@H](Cc1ccc(O)cc1)C(=O)NCC(=O)N[C@H](C(N)=O)C(C)C (Bz-GVLK(X69)EYGV-NH2) | 5.75 | –

Reference: ChEMBL document CHEMBL4033793, “Potent and Selective Inhibitors of Human Sirtuin 5” (J Med Chem, 2018)
